The record followed here is the RNAGym collection of RNA variant scans (doi:10.1038/nmeth.2970).

The chains are these.
B1: NELF-E aptamer (parent)
chain: CCCAACGACUGCCGAGCGAGAUUACGCUUGAGCGCCCCACUGAGGAUGCCCACGGGCGAUUGGGGCACGG

Usually Kd stands for the equilibrium constant for the complex coming apart.

The variants in this series derive from B1. Put plainly: HiTS-RAP. To be noted: with NELF-E (Drosophila). The essentials:
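Kd came from weighted Hill fits to the first binding curve, with intensities normalised to sequencing intensity and averaged per sequence, keeping only fits whose variance was below 1,000,000. That curve was imaged on an Illumina GAIIx flowcell, where sequenced aptamer DNA templates with a T7 promoter and ter site had been transcribed in situ by T7 RNA polymerase and halted by GST-Tus (30 minutes, 37°C). Before each image, clusters equilibrated for 30 minutes at room temperature with NELF-E-mOrange at 0.064 to 1000 nM in HEPES binding buffer.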
C17G U41G: the dissociation constant Kd came out at 4.85 nM.

Take C17U G34A: the equilibrium dissociation constant (Kd) was 5.49 nM.

Take U22G A39G: the equilibrium dissociation constant (Kd) is 8.32 nM.

As for U22G A39U, the Kd was 29.7 nM.

U23A: the Kd was 5.15 nM.

As to U23C, the dissociation constant Kd is 4.16 nM.

For A19G C35U, the dissociation constant (Kd) stood at 7.42 nM.

On to A19G A21G, for which the equilibrium dissociation constant (Kd) came out at 6.58 nM.

For G16U U23G, the Kd worked out at 5.85 nM.

Take U22G A46U: the Kd turned out to be 33 nM.

Regarding U22G A46G, the Kd was 35.8 nM.

Regarding G20U U29G, the Kd came out at 6.19 nM.

On to G16U C66U, for which the Kd came out at 5.92 nM.

In the case of U22G U61G, the Kd stood at 9.56 nM.

Regarding U22G U61A, the Kd is 29.9 nM.

Take U22G U47G: the Kd came to 7.29 nM.

U22G U47A: the Kd worked out at 11.3 nM.

As to U22G G44A, the dissociation constant (Kd) came to 17.5 nM.

With U22G G44U, the dissociation constant (Kd) came to 17.2 nM.

Regarding C17G C40G, the equilibrium dissociation constant (Kd) came out at 5.54 nM.

As to G18U A24G, the Kd was found to be 5.98 nM.

In the case of G18A U22G, the Kd was found to be 6 nM.

Regarding G16U A19G, the dissociation constant Kd was 6.97 nM.

On to G16U A19U, for which the Kd was determined as 5.21 nM.

With G20A U22G, the Kd was 5.27 nM.

In the case of A19G G34A, the Kd amounted to 6.47 nM.

Regarding A19G A46G, the equilibrium dissociation constant (Kd) is 20.6 nM.

On to G16U G34A, for which the equilibrium dissociation constant (Kd) came out at 9.22 nM.

As for G16U A21G, the Kd stood at 5.22 nM.

On to G16U A21U, for which the dissociation constant (Kd) was 6.82 nM.

As to C17G U23G, the dissociation constant Kd was found to be 5.45 nM.

G20U U41G: the Kd was determined as 6.33 nM.

Consider C17G A43G, for which the equilibrium dissociation constant (Kd) was 9.66 nM.

For G16U U28G, the Kd amounted to 6.45 nM.

For the variant C17G A21G, the dissociation constant (Kd) was 6.68 nM.

For the variant A19G U41G, the Kd came out at 6.27 nM.

On to A19G U41C, for which the Kd was 92.4 nM.

As to U22G G62U, the equilibrium dissociation constant (Kd) was 10.4 nM.

Consider U22G G62A, for which the Kd is 18.2 nM.

For the variant U22G U60C, the Kd turned out to be 10.8 nM.

With U22G U60A, the Kd was 9.43 nM.

With U22G U60G, the Kd was 7.18 nM.

On to G20A U23G, for which the Kd was found to be 5.94 nM.

As for A19G C53U, the Kd was found to be 4.21 nM.

With C17U A19G, the dissociation constant Kd was 7.29 nM.

Take U22G C25U: the Kd came to 6.29 nM.

Consider U22G C25G, for which the dissociation constant (Kd) came out at 5.5 nM.

Consider G16U G30A, for which the Kd is 4.95 nM.

C17U G54A: the Kd was 11.6 nM.

Take U22G G54A: the Kd was 12.1 nM.

Regarding U22G G54U, the Kd is 7.13 nM.

A19G C66U: the dissociation constant Kd was 5.18 nM.

For the variant C17G G30A, the Kd is 3.42 nM.

In the case of A19G G64A, the Kd turned out to be 6.54 nM.

In the case of A19U U22G, the equilibrium dissociation constant (Kd) was found to be 6 nM.

As to C17G C33U, the Kd was 5.64 nM.

Take U22G A24U: the Kd turned out to be 7.45 nM.

As to U22G A24G, the Kd stood at 5.62 nM.

As to A19G A31U, the Kd was 5.3 nM.

Regarding A19G A31G, the equilibrium dissociation constant (Kd) was found to be 6.72 nM.

In the case of A19G A39U, the Kd turned out to be 31.1 nM.

As to A19G A39G, the dissociation constant (Kd) turned out to be 9.35 nM.

With G16U G18A, the Kd is 7.17 nM.

Turning to A19U A52U, the Kd came to 22.1 nM.

In the case of G20U U28C, the dissociation constant (Kd) is 9.17 nM.

In the case of C17G C38U, the equilibrium dissociation constant (Kd) came to 7.29 nM.

G20U G54A: the equilibrium dissociation constant (Kd) stood at 20.1 nM.

On to C17G U47G, for which the Kd is 4.63 nM.

Consider A19U U41G, for which the dissociation constant (Kd) was 4.74 nM.

Regarding A21G G64A, the Kd was determined as 9.49 nM.

In the case of G20U A21G, the Kd stood at 5.12 nM.

For the variant U22G A67U, the Kd came out at 7.3 nM.

As for U22G A67G, the Kd came to 5.48 nM.

Consider C17G U28G, for which the Kd was 6.4 nM.

In the case of C17G U28C, the Kd was found to be 8.7 nM.

On to U22G A43U, for which the dissociation constant (Kd) came to 56.4 nM.

U22G A43G: the dissociation constant Kd turned out to be 22.8 nM.

For the variant A21U U41G, the dissociation constant (Kd) worked out at 5.38 nM.

Take G18C: the dissociation constant Kd was found to be 6.13 nM.

On to G18A, for which the equilibrium dissociation constant (Kd) turned out to be 4.61 nM.

G18U: the Kd amounted to 5.57 nM.

Take U22A: the dissociation constant Kd was determined as 5.46 nM.

Take U22G: the Kd was determined as 4.92 nM.

U22C: the Kd is 4.53 nM.

Take G20U G64A: the equilibrium dissociation constant (Kd) was 9.36 nM.

Consider U22C U41G, for which the Kd is 5.5 nM.

As to G20U A31G, the Kd came to 8.41 nM.

For A19G C33U, the dissociation constant (Kd) amounted to 7.36 nM.

Turning to A19G G65A, the dissociation constant Kd was determined as 6.12 nM.

As to A19G G65U, the dissociation constant (Kd) is 7.38 nM.

Turning to U23A U29G, the Kd amounted to 5.75 nM.

Turning to G18A U23G, the Kd was 4.95 nM.

For the variant C17G G63U, the Kd came out at 10.3 nM.

Regarding C17G C25G, the Kd amounted to 4.76 nM.

For the variant C17G C25U, the dissociation constant Kd is 5.39 nM.

Consider A21G U23G, for which the Kd was determined as 6.71 nM.

Regarding G16U G54A, the Kd came to 16.2 nM.

As to A21U U23G, the dissociation constant (Kd) is 6.73 nM.

As to U22A A24G, the Kd was 7.66 nM.

For the variant U22G G32U, the dissociation constant Kd worked out at 4.59 nM.

Take U22G G32A: the Kd was found to be 4.39 nM.

As for G18A A19G, the dissociation constant (Kd) amounted to 5.36 nM.

Regarding G18A A19C, the Kd was 6.3 nM.

On to G16U U22G, for which the equilibrium dissociation constant (Kd) came to 6.64 nM.

Consider C17U A31G, for which the Kd was 5.15 nM.

A19G U47G: the dissociation constant Kd worked out at 7.16 nM.

Turning to G16U G65U, the equilibrium dissociation constant (Kd) worked out at 7.8 nM.

Take G16U U41C: the Kd is 76.2 nM.

In the case of G16U U41G, the Kd came to 6.39 nM.

With G20U G65U, the dissociation constant Kd worked out at 7.46 nM.

Turning to U22C U29G, the dissociation constant (Kd) stood at 5.29 nM.

On to G16U A24G, for which the Kd came out at 7.15 nM.

For U22G C33U, the Kd was determined as 5.57 nM.

As for U22G C33G, the Kd worked out at 6.1 nM.

Consider A21G A24G, for which the dissociation constant Kd came out at 6.42 nM.

As to C17G U29G, the Kd is 4.86 nM.

Regarding C17G U29C, the Kd is 4.96 nM.

Consider A19G G54A, for which the equilibrium dissociation constant (Kd) stood at 15.1 nM.

Consider C17G G65U, for which the dissociation constant (Kd) was found to be 7.17 nM.

On to U22G A31G, for which the Kd was determined as 6.63 nM.

U22G A31U: the Kd turned out to be 5.65 nM.

As for C17G A19U, the Kd stood at 7.26 nM.

Regarding C17G A19G, the dissociation constant (Kd) is 5.02 nM.

For A19G G63A, the Kd worked out at 19.1 nM.

As for A19G G63U, the Kd was determined as 14.8 nM.

Take U22G U28A: the Kd was determined as 5.81 nM.

Turning to U22G U28G, the dissociation constant Kd amounted to 6.89 nM.

Consider U22G U28C, for which the equilibrium dissociation constant (Kd) is 8.17 nM.

As for A19G U22G, the dissociation constant (Kd) is 5.7 nM.

With A19G U22C, the Kd came out at 4.25 nM.

For A19G G55A, the Kd is 7.92 nM.

As to A19G G55U, the Kd came out at 10.6 nM.

Consider U23A A24G, for which the Kd was 6.07 nM.

As to U22G C36G, the Kd was found to be 7.35 nM.

In the case of U22G C36A, the Kd turned out to be 10.1 nM.

As to U22G C36U, the equilibrium dissociation constant (Kd) is 6.89 nM.

Regarding A21G A59U, the equilibrium dissociation constant (Kd) amounted to 73 nM.

For A19G A52U, the dissociation constant (Kd) is 19.5 nM.

As to A19G A52G, the Kd came out at 5.06 nM.

For U22G G58U, the Kd was found to be 10.5 nM.

With C17U G64A, the Kd was found to be 11.1 nM.

With G16U A39G, the dissociation constant (Kd) was 8.49 nM.

Take G16U A39U: the Kd was found to be 23.5 nM.

On to U22G G45U, for which the dissociation constant Kd came out at 7.63 nM.

With U22G G45A, the dissociation constant (Kd) turned out to be 74.7 nM.

As to C17A U23G, the Kd came to 5.06 nM.

Take G16U C25G: the equilibrium dissociation constant (Kd) was found to be 7.48 nM.

Consider G18U A19G, for which the Kd amounted to 6.31 nM.

With G18U U29G, the Kd is 7.47 nM.

For U22C C57U, the Kd was 2.92 nM.

Take A19G U23G: the Kd amounted to 6.11 nM.

With U22G U23A, the Kd is 6.19 nM.

For U22G U23G, the Kd stood at 6.17 nM.

Consider U22G U23C, for which the Kd amounted to 4.62 nM.

Take G20U C57U: the dissociation constant Kd was 7.84 nM.

In the case of A19G C57U, the Kd came to 4.99 nM.

As for G18U U22G, the Kd was determined as 6.85 nM.

Regarding G18A A24G, the dissociation constant Kd is 5.85 nM.

On to C17G, for which the Kd is 5.02 nM.

As to C17U, the dissociation constant (Kd) amounted to 4.56 nM.

For C17A, the Kd is 4.3 nM.

Regarding G20A U29G, the Kd was determined as 4.98 nM.

For the variant G20U U22G, the Kd is 6.52 nM.

Take G16C: the dissociation constant Kd came out at 4.81 nM.

In the case of G16U, the Kd is 5.88 nM.

With G16A G20U, the equilibrium dissociation constant (Kd) was found to be 7.98 nM.

On to A21G U28C, for which the Kd is 6.03 nM.
